Assays:
[1] = Cytotoxicity against human PC3 cells assessed as cell growth inhibition after 48 hrs by MTT assay; format: functional, cell-based; settings: PC-3, 48 h
Summary of the method: (§1)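 Cell lines (NCCS) grown in DMEM or RPMI with 10% FBS and antibiotic-antimycotic at 37 °C, 5% CO2, 90% humidity. Cells seeded at 3-5×10^3 per well, treated 48 h with serial dilutions in medium beside vehicle control. Medium replaced with MTT (0.5 mg/mL) for 4 h, absorbance read at 570 nm. IC50 taken from concentration-response curves; sunitinib served as reference.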

[2] = Cytotoxicity against human MDA-MB-231 cells assessed as cell growth inhibition after 48 hrs by MTT assay; format: functional, cell-based; settings: MDA-MB-231, 48 h; summary of the method: as §1
[3] = Cytotoxicity against human A549 cells assessed as cell growth inhibition after 48 hrs by MTT assay; format: functional, cell-based; settings: A549, 48 h; summary of the method: as §1
[4] = Cytotoxicity against human BT549 cells assessed as cell growth inhibition after 48 hrs by MTT assay; format: functional, cell-based; settings: BT-549, 48 h; summary of the method: as §1
[5] = Cytotoxicity against human HeLa cells assessed as cell growth inhibition after 48 hrs by MTT assay; format: functional, cell-based; summary of the method: as §1
[6] = Cytotoxicity against human DU145 cells assessed as cell growth inhibition after 48 hrs by MTT assay; format: functional, cell-based; settings: DU-145, 48 h; summary of the method: as §1
[7] = Cytotoxicity against human RWPE1 cells assessed as cell growth inhibition after 48 hrs by MTT assay; format: toxicity, cell-based, RWPE-1

Question: For `O=C1Nc2ccc(F)cc2/C1=C\c1cccc(OCc2cn(Cc3ccccc3)nn2)c1`, which IC50 [1] is on record?
Answer: > 50 µM

Question: What about the IC50 [2] of the same molecule?
Answer: > 50 µM

Question: What about the IC50 [3] of the same molecule?
Answer: > 50 µM

Question: What about the IC50 [4] of the same molecule?
Answer: > 50 µM

Question: And the IC50 [5]?
Answer: > 50 µM

Question: Which IC50 [1] does the source give for `O=C1Nc2ccccc2/C1=C\c1cccc(OCc2cn(Cc3ccccc3)nn2)c1` here?
Answer: 29.5 µM

Question: And the IC50 [3]?
Answer: > 50 µM

Question: What about the IC50 [4] of the same molecule?
Answer: > 50 µM

Question: What about the IC50 [5] of the same molecule?
Answer: 32.3 µM

Question: And the IC50 [6]?
Answer: 31.7 µM

Question: What does the source list for `CC(=O)c1ccc2c(c1)/C(=C\c1cccc(OCc3cn(Cc4ccccc4)nn3)c1)C(=O)N2`?
Answer: IC50 [1]: > 50 µM; IC50 [2]: > 50 µM; IC50 [3]: > 50 µM; IC50 [4]: > 50 µM; IC50 [5]: > 50 µM; IC50 [6]: > 50 µM

Question: Which IC50 [1] does the source give for `COc1cc(Cn2cc(COc3cccc(/C=C4\C(=O)Nc5ccccc54)c3)nn2)cc(OC)c1` here?
Answer: 31.7 µM

Question: What about the IC50 [2] of the same molecule?
Answer: > 50 µM

Question: And the IC50 [3]?
Answer: 43.3 µM

Question: What about the IC50 [4] of the same molecule?
Answer: > 50 µM

Question: And the IC50 [5]?
Answer: 33.8 µM

Question: With `O=C1Nc2ccc(Cl)cc2/C1=C/c1cccc(OCc2cn(Cc3ccccc3)nn2)c1` as the molecule, how does the IC50 [1] read?
Answer: > 50 µM

Question: And the IC50 [3]?
Answer: > 50 µM

Question: And the IC50 [6]?
Answer: 24.2 µM

Question: What does the source list for `COc1ccc(Cc2ccc3c(c2)/C(=C/c2cccc(OCc4cn(Cc5ccccc5)nn4)c2)C(=O)N3)cc1`?
Answer: IC50 [1]: > 50 µM; IC50 [2]: 20.4 µM; IC50 [3]: 30.5 µM; IC50 [4]: 36 µM; IC50 [5]: 7.7 µM; IC50 [6]: 6.7 µM

Question: With `CC(=O)c1ccc2c(c1)/C(=C/c1cccc(OCc3cn(Cc4ccccc4)nn3)c1)C(=O)N2` as the molecule, how does the IC50 [1] read?
Answer: > 50 µM

Question: What about the IC50 [2] of the same molecule?
Answer: > 50 µM

Question: What about the IC50 [3] of the same molecule?
Answer: 36.3 µM

Question: What about the IC50 [4] of the same molecule?
Answer: > 50 µM

Question: And the IC50 [5]?
Answer: > 50 µM

Question: And the IC50 [6]?
Answer: > 50 µM

Question: For `Cc1ccc(C(C#Cc2ccccc2)c2ccc3c(c2)/C(=C/c2cccc(OCc4cn(Cc5ccccc5)nn4)c2)C(=O)N3)cc1` (centres undefined), which IC50 [1] is on record?
Answer: > 50 µM

Question: What about the IC50 [2] of the same molecule?
Answer: > 50 µM

Question: And the IC50 [3]?
Answer: > 50 µM

Question: What about the IC50 [4] of the same molecule?
Answer: > 50 µM

Question: And the IC50 [5]?
Answer: > 50 µM

Question: And the IC50 [6]?
Answer: > 50 µM

Question: For `O=C1Nc2ccc(C(=O)c3ccccc3)cc2/C1=C\c1cccc(OCc2cn(Cc3ccccc3)nn2)c1`, which IC50 [1] is on record?
Answer: > 50 µM

Question: And the IC50 [2]?
Answer: > 50 µM

Question: What about the IC50 [3] of the same molecule?
Answer: > 50 µM

Question: What about the IC50 [4] of the same molecule?
Answer: > 50 µM

Question: And the IC50 [5]?
Answer: > 50 µM

Question: And the IC50 [6]?
Answer: > 50 µM

Question: What does the source list for `O=C1Nc2ccc(Br)cc2/C1=C/c1cccc(OCc2cn(Cc3ccccc3)nn2)c1`?
Answer: IC50 [1]: > 50 µM; IC50 [2]: > 50 µM; IC50 [3]: > 50 µM; IC50 [4]: > 50 µM; IC50 [5]: > 50 µM; IC50 [6]: 35.1 µM

Question: What does the source list for `O=C1Nc2cc(Br)ccc2/C1=C\c1cccc(OCc2cn(Cc3ccccc3)nn2)c1`?
Answer: IC50 [1]: > 50 µM; IC50 [3]: 9.6 µM; IC50 [4]: > 50 µM; IC50 [6]: 5.7 µM

Question: Which results are given for `O=C1Nc2ccc(C(c3ccccc3)c3ccccc3)cc2/C1=C\c1cccc(OCc2cn(Cc3ccccc3)nn2)c1`?
Answer: IC50 [1]: > 50 µM; IC50 [2]: > 50 µM; IC50 [3]: > 50 µM; IC50 [4]: > 50 µM; IC50 [5]: > 50 µM; IC50 [6]: > 50 µM

Question: What does the source list for `CCN(CC)CCNC(=O)c1c(C)[nH]c(/C=C2\C(=O)Nc3ccc(F)cc32)c1C` [SUNITINIB]?
Answer: IC50 [1]: 12.6 µM; IC50 [2]: 7.4 µM; IC50 at 48 h [7]: 25.2 µM; IC50 [5]: 10.4 µM; IC50 [6]: 16.3 µM

Question: With `O=Cc1cccc(OCc2cn(Cc3ccccc3)nn2)c1` as the molecule, how does the IC50 [1] read?
Answer: > 50 µM

Question: What about the IC50 [2] of the same molecule?
Answer: > 50 µM

Question: And the IC50 [3]?
Answer: > 50 µM

Question: What about the IC50 [4] of the same molecule?
Answer: > 50 µM

Question: What about the IC50 [5] of the same molecule?
Answer: > 50 µM

Question: And the IC50 [6]?
Answer: > 50 µM

Question: For `Cc1ccc(C(C#Cc2ccccc2)c2ccc3c(c2)/C(=C\c2cccc(OCc4cn(Cc5ccccc5)nn4)c2)C(=O)N3)cc1` (centres undefined), which IC50 [1] is on record?
Answer: > 50 µM

Question: What about the IC50 [3] of the same molecule?
Answer: 36.6 µM

Question: What about the IC50 [4] of the same molecule?
Answer: > 50 µM

Question: What about the IC50 [5] of the same molecule?
Answer: 32.8 µM

Question: And the IC50 [6]?
Answer: 28.9 µM

Question: What does the source list for `O=C1Nc2ccccc2/C1=C/c1cccc(OCc2cn(Cc3ccccc3)nn2)c1`?
Answer: IC50 [1]: 34.5 µM; IC50 [3]: 31.5 µM; IC50 [4]: > 50 µM

Question: With `O=C1Nc2cc(Cl)ccc2/C1=C\c1cccc(OCc2cn(Cc3ccccc3)nn2)c1` as the molecule, how does the IC50 [1] read?
Answer: > 50 µM

Question: What about the IC50 [2] of the same molecule?
Answer: > 50 µM

Question: And the IC50 [3]?
Answer: > 50 µM

Question: What about the IC50 [4] of the same molecule?
Answer: > 50 µM

Question: What about the IC50 [5] of the same molecule?
Answer: > 50 µM

Question: What about the IC50 [6] of the same molecule?
Answer: 20.1 µM

Question: For `COc1cc(Cn2cc(COc3cccc(/C=C4/C(=O)Nc5ccccc54)c3)nn2)cc(OC)c1`, which IC50 [1] is on record?
Answer: 37.1 µM

Question: What about the IC50 [2] of the same molecule?
Answer: 11.7 µM

Question: And the IC50 [3]?
Answer: 26.7 µM

Question: And the IC50 [5]?
Answer: 22 µM

Question: What about the IC50 [6] of the same molecule?
Answer: 25.6 µM

Question: What does the source list for `COc1ccc(Cc2ccc3c(c2)/C(=C\c2cccc(OCc4cn(Cc5ccccc5)nn4)c2)C(=O)N3)cc1`?
Answer: IC50 [1]: 32.2 µM; IC50 [2]: > 50 µM; IC50 [3]: > 50 µM; IC50 [4]: > 50 µM; IC50 [6]: > 50 µM

Question: With `O=C1Nc2ccc([N+](=O)[O-])cc2/C1=C\c1cccc(OCc2cn(Cc3ccccc3)nn2)c1` as the molecule, how does the IC50 [1] read?
Answer: > 50 µM

Question: What about the IC50 [2] of the same molecule?
Answer: > 50 µM

Question: And the IC50 [3]?
Answer: > 50 µM

Question: What about the IC50 [4] of the same molecule?
Answer: > 50 µM

Question: And the IC50 [5]?
Answer: > 50 µM

Source: ChEMBL document CHEMBL3875168, “Synthesis and apoptosis inducing studies of triazole linked 3-benzylidene isatin derivatives” (Eur J Med Chem, 2016)
